Results as given in ChEMBL document CHEMBL1129031, “Cyclic nitrone free radical traps: isolation, identification, and synthesis of 3,3-dimethyl-3,4-dihydroisoquinolin-4-ol N-oxide, a metabolite with reduced side effects” (J Med Chem, 1996).

Assays:
[1] = In vitro antioxidant activity was measured as IC50, inhibition concentration against neuronal peroxidation.; assay type: functional, Rattus norvegicus
Summary of the method: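 Rat cerebellar granule cells (from 8-day pups, 8-10 days in vitro) in glucose-free Na⁺-free Locke's, pH 7.3. Nitrone was preincubated 30 min, then FeCl₂ added at 100 µM final for 45 min. TBARS measured in the medium, with no-iron background subtracted. IC50 is the concentration inhibiting 50% of iron-induced oxidation.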

[2] = Lipophilicity expressed as log K'w.; assay type: physicochemical; conditions: reversed-phase HPLC
[3] = Maintenance of cell viability by the compound was tested in vitro against cerebellar granule cell cultures from 8-day-old-rats; assay type: functional; conditions: Rattus norvegicus
Summary of the method: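 Cerebellar granule cultures from 8-day-old rats were used at 8-10 days in vitro. Cells got nitrone for 30 min, then 100 µM FeCl₂ for 45 min in Na⁺-free Locke's. MEM plus MTT was added for 4 h and the cells lysed in acidic 2-propanol. Read at A570-630, with cell death given relative to no-iron cells. Two separate experiments about 6 months apart.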

[4] = In vitro antioxidant activity was measured as IC50, Inhibition concentration against Liposomal peroxidation.; assay type: functional, Glycine max
Summary of the method: (§1)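 Liposomes were made from soybean phosphatidylcholine. Oxidation was initiated and quantitated by the previously described method. Activity is expressed as IC50, the concentration inhibiting lipid peroxidation by 50%.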

[5] = tested on: Mus musculus; test: (§2) The compound was tested for acute toxicity and activity is expressed as deaths/5 mice after iv (400 mg/kg) administration.; assay type: organism-based; conditions: in vivo
Summary of the method: (§3)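 Acute toxicity screen in mice given the compound intravenously at 400 mg/kg body weight, five mice per group. Read-out is the survival rate, reported as the number of deaths among the five animals.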

[6] = tested on: Mus musculus; test: (§4) The compound was tested for acute toxicity and activity is expressed as deaths/5 mice after iv (200 mg/kg) administration.; assay type: organism-based; conditions: in vivo
Summary of the method: (§5)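 Acute toxicity screen in mice given the compound intravenously at 200 mg/kg body weight, five mice per group. Read-out is the survival rate, reported as the number of deaths among the five animals.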

[7] = Compound was tested for brain permeability at 200 mg/kg i.p. after 60 min; assay type: ADME, organism-based; parameters: dose 200 mg/kg, route intraperitoneal; conditions: in vivo, ip, 1 h
Summary of the method: (§6)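 Rats given a single ip dose of 200 mg/kg and killed at 30 or 60 min after dosing. Brains were removed, homogenized and extracted with CHCl₃/MeOH. Brain level is reported as µg/g wet weight.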

[8] = Compound was tested for brain permeability at 200 mg/kg i.p. after 30 min; assay type: ADME, organism-based; parameters: dose 200 mg/kg, route intraperitoneal; conditions: in vivo, ip, 0.5 h; summary of the method: as §6
[9] = tested on: Mus musculus; test: as §2; assay type: functional; summary of the method: as §3
[10] = tested on: Mus musculus; test: as §4; assay type: functional; summary of the method: as §5
[11] = tested on: Rattus norvegicus; test: Compound was tested for rat brain permeability at 200 mg/kg i.p. after 60 min; assay type: ADME, organism-based; parameters: dose 200 mg/kg, route intraperitoneal; conditions: in vivo, ip, 1 h; summary of the method: as §6
[12] = tested on: Rattus norvegicus; test: Compound was tested for rat brain permeability at 200 mg/kg i.p. after 30 min; assay type: ADME, organism-based; parameters: dose 200 mg/kg, route intraperitoneal; conditions: in vivo, ip, 0.5 h; summary of the method: as §6
[13] = In vitro antioxidant activity was measured as IC50, Inhibitory concentration against Liposomal peroxidation.; assay type: functional, Glycine max; summary of the method: as §1

Row | SMILES | IC50 [1] [µM] | Log k'w [2] | IC50 [3] [µM] | IC50 [4] [µM] | Toxicity [5] | Toxicity [6] | Brain level [7] [µg/g] | Brain level [8] [µg/g] | Toxicity [9] | Toxicity [10] | Brain level [11] [µg/g] | Brain level [12] [µg/g] | IC50 [13] [µM]
1 | [O-][N+]1=Cc2ccccc2C(O)C12CCCC2 (centres undefined) | 771 | 1.67 | 817 | 1040 | 0 | 0 |  |  |  |  |  |  | 
2 | [O-][N+]1=Cc2ccccc2C(O)C12CCCCC2 (centres undefined) | 520 | 2.1 | 588 | 539 | 0 | 0 |  |  |  |  |  |  | 
3 | CC1(C)C(O)c2ccccc2C=[N+]1[O-] (centres undefined) | 1900 | 0.91 | 1500 | 5500 |  |  | 127 | 142 | 0 | 0 |  |  | 
4 | CC(=O)OC1c2ccccc2C=[N+]([O-])C1(C)C (centres undefined) | 839 | 1.95 | 660 | 2090 | 0 | 0 |  |  |  |  |  |  | 
5 | O=C1c2ccccc2C=[N+]([O-])C12CCCC2 | 102 | 2.05 |  | 157 | 4 | 0 |  |  |  |  |  |  | 
6 | O=C1c2ccccc2C=[N+]([O-])C12CCCCC2 | 37 | 2.6 | 39 | 27 | 5 | 0 |  |  |  |  |  |  | 
7 | CC1(C)C(=O)c2ccccc2C=[N+]1[O-] | 830 | 1.65 | 882 | 940 | 1 | 0 |  |  |  |  | 67 | 103 | 
8 | CC(C)(C)/[N+]([O-])=C/c1ccccc1 | 2580 |  | 2600 |  |  |  |  |  | 4 | 1 | 38 | 51 | 14300
9 | CC1(C)Cc2ccccc2C=[N+]1[O-] | 307 | 1.9 |  | 1670 |  |  | 77 | 109 | 5 | 0 |  |  | 
